Measurements from ChEMBL document CHEMBL3352699 (J Med Chem, 2014).
In brackets after ≈: the same amount, converted by molar mass. One block for each molecule: values may come before it.

How the values were obtained:
[1] = Octanol-water partition coefficient, log D of the compound at pH 7.4 by shake flask method; type: physicochemical
[2] = target: T1, Pyroglutamylated RF-amide peptide receptor (Homo sapiens, UniProt Q96P65); test: Inhibition of human GPR103 receptor expressed in CHOK1 cells by IP-1 assay; type: cell-based, CHO-K1
T1 sequence (Q96P65 whole entry): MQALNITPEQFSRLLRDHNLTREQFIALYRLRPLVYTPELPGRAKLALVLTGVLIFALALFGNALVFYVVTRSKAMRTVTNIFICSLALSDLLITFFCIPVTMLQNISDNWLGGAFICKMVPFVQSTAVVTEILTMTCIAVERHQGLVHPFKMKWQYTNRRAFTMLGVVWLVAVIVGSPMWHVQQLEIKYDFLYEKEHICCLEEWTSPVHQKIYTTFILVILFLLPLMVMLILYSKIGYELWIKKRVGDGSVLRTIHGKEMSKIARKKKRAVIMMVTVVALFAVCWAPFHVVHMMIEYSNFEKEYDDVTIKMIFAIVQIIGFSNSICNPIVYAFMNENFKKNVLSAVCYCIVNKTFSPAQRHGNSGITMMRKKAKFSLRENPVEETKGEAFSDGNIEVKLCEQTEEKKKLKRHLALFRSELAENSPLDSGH
In short: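 Cryopreserved human QRFP/GPR103 receptor cell line thawed in stimulation buffer, preincubated with compound at 37 °C, 5% CO2, then stimulated with hQRFP43 at EC80 for 50 min at 37 °C. IP-1 read by HTRF (665/620 nm ratio). IC50 mean of N = 2−52 determinations, one to three replicates per concentration; CIR 2.0, MDR 2.8.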

[3] = Intrinsic clearance in human liver microsomes; type: ADME; settings: read-out: CLH
In short: (§1)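 Intrinsic clearance corrected for unspecific binding in the incubations. CIR 1.4 for human hepatocytes, 1.7 for human liver microsomes.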

[4] = Solubility of the compound in HBSS buffer at pH 7.4 after 18 hrs by LC/MS/MS analysis; type: physicochemical
[5] = target: T1, Pyroglutamylated RF-amide peptide receptor; test: Displacement of [125I]QRFP43 from human GPR103 receptor expressed in HEK cells after 90 mins incubation by scintillation counting; type: cell-based, HEK293
In short: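 HEK membranes overexpressing human GPR103 incubated with compound and 0.25 nM 125I-hQRFP43 in 50 mM Tris pH 7.4, 1 mM EDTA, 0.1% BSA at 30 °C for 90 min. Bound radioligand separated by vacuum filtration and counted by scintillation. IC50 mean of N = 2−5 determinations, one replicate per concentration; CIR 1.7, MDR 2.1.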

[6] = target: Sodium channel protein type 5 subunit alpha (Homo sapiens, UniProt Q14524); test: Inhibition of human Nav1.5 expressed in CHO cells by electrophysiology assay; type: cell-based
Sodium channel protein type 5 subunit alpha, sequence (Q14524 whole entry): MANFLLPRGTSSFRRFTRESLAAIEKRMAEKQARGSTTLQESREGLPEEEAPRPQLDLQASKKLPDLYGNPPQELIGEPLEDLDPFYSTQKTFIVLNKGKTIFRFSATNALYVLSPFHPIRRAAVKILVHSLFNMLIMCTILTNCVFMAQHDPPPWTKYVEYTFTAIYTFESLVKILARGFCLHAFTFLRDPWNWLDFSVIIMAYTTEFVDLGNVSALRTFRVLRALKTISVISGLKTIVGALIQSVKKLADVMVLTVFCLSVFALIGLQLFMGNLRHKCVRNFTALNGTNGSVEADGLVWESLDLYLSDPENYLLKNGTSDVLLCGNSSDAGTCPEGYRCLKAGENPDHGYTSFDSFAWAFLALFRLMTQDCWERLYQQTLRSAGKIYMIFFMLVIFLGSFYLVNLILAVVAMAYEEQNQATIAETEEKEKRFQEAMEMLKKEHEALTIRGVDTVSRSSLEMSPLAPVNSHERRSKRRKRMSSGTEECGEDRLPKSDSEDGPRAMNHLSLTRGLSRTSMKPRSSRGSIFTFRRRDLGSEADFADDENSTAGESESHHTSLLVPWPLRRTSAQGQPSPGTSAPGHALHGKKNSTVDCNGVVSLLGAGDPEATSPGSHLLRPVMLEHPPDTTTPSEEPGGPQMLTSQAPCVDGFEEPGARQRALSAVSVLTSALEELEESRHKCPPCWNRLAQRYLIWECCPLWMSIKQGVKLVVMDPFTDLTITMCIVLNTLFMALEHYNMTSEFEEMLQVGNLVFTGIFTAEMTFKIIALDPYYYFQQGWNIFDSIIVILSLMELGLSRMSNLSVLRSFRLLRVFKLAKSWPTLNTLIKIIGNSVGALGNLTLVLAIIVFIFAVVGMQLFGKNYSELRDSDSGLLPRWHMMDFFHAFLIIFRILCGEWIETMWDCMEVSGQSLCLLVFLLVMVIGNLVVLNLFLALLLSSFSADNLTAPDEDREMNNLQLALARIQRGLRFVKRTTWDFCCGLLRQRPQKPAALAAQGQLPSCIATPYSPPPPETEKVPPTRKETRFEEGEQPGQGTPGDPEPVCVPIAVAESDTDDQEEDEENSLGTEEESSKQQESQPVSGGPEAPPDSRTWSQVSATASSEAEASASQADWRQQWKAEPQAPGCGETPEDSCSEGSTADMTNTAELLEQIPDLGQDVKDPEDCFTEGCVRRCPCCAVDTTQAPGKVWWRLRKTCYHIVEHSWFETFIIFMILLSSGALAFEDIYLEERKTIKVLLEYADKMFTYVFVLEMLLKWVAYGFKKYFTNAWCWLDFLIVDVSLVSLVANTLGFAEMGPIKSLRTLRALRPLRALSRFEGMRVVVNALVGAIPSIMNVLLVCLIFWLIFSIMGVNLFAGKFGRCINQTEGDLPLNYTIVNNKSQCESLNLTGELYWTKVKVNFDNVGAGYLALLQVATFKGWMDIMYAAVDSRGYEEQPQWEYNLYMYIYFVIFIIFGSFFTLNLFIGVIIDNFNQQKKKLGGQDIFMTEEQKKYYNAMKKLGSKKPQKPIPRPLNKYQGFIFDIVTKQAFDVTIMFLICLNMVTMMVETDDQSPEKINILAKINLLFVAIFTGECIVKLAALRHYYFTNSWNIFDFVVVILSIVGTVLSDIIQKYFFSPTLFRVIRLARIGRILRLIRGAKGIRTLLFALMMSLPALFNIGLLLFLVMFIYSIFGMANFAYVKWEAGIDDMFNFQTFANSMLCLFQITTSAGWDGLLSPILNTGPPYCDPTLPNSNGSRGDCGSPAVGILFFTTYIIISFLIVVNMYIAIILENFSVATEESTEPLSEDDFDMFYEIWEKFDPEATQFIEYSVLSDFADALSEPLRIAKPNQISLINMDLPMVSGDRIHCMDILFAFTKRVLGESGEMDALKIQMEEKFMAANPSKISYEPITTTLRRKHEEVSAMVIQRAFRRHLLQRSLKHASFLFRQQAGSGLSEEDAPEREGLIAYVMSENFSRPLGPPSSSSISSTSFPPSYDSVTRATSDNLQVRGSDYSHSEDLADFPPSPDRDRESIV

[7] = Apparent permeability across apical to basolateral side in human Caco2 cells by LC-MS/MS analysis; type: ADME, cell-based; settings: Caco-2, read-out: permeability
[8] = target: Cytochrome P450 2D6 (Homo sapiens, UniProt P10635); test: Inhibition of human CYP2D6 after 20 to 50 mins by high-throughput fluorescence assay; type: ADME
Cytochrome P450 2D6, sequence (P10635 whole entry): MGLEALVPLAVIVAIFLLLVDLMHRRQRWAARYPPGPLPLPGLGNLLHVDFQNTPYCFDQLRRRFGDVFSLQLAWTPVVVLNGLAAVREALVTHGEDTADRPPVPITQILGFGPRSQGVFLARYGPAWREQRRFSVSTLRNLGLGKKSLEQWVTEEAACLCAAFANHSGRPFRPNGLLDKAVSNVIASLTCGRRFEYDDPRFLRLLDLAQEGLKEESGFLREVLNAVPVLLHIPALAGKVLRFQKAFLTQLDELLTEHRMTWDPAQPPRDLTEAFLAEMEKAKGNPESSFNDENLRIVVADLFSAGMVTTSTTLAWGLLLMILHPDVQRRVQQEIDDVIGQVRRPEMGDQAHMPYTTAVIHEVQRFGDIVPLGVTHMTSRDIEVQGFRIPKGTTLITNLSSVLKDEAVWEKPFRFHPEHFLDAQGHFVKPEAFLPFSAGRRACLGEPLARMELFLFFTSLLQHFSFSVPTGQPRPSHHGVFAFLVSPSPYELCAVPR

[9] = target: Potassium voltage-gated channel subfamily E member 1 (Homo sapiens, UniProt P15382); test: Inhibition of human cardiac slowly activating delayed rectifier K+ channel expressed in CHO cells by electrophysiology assay; type: cell-based
[10] = target: Voltage-gated inwardly rectifying potassium channel KCNH2 (Homo sapiens, UniProt Q12809); test: Inhibition of human ERG expressed in CHO cells by electrophysiology assay; type: cell-based
Voltage-gated inwardly rectifying potassium channel KCNH2, sequence (Q12809 whole entry): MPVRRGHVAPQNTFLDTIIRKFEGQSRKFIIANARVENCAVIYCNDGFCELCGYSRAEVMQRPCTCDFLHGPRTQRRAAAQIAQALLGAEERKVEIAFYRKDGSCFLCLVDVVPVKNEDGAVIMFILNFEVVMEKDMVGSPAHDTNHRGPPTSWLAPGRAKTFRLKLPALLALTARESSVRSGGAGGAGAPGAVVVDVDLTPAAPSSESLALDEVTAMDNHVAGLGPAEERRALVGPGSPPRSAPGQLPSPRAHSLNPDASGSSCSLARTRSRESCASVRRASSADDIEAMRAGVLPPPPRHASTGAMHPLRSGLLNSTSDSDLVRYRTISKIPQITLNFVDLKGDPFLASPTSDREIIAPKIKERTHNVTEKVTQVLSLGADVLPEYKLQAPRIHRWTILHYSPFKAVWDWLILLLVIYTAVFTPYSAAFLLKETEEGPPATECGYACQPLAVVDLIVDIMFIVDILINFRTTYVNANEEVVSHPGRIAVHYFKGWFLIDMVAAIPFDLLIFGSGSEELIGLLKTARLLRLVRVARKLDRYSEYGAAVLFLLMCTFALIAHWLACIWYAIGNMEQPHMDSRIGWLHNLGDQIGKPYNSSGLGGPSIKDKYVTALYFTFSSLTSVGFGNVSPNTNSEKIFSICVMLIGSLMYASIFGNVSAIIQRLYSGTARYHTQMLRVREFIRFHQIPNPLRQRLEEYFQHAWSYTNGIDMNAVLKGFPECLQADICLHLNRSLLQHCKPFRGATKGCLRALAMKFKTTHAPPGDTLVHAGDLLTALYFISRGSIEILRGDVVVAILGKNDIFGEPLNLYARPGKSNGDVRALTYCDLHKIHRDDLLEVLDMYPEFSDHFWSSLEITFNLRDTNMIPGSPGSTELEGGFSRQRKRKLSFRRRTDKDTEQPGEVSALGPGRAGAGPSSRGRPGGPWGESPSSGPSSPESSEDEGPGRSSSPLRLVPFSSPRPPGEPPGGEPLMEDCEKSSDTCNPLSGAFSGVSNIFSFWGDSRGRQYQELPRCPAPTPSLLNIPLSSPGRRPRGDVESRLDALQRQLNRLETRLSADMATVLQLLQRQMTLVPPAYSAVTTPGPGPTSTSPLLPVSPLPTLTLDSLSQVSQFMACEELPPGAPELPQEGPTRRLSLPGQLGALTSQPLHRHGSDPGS

[11] = Inhibition of mouse GPR103B receptor expressed in CHO cells by IP-1 assay; type: cell-based
In short: (§2)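 CHO cells overexpressing mouse GPR103A or GPR103B thawed in stimulation buffer, preincubated with compound at 37 °C, 5% CO2, then stimulated with hQRFP43 at EC80 for 50 min at 37 °C. IP-1 measured by HTRF (665/620 nm ratio).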

[12] = Inhibition of mouse GPR103A receptor expressed in CHO cells by IP-1 assay; type: cell-based; in short: as §2
[13] = Intrinsic clearance in human hepatocytes measured per 10^6 cells; type: ADME, cell-based, Hepatocyte; settings: read-out: CLH; in short: as §1
[14] = target: Cytochrome P450 3A4 (Homo sapiens, UniProt P08684); test: Inhibition of human recombinant CYP3A4 after 20 to 50 mins by high-throughput fluorescence assay; type: ADME; settings: recombinant enzyme
[15] = target: T2, Cytochrome P450 2C8 (Homo sapiens, UniProt P10632); test: Inhibition of human recombinant CYP2C8 after 20 to 50 mins by high-throughput fluorescence assay; type: ADME; settings: recombinant enzyme
T2 sequence (P10632 whole entry): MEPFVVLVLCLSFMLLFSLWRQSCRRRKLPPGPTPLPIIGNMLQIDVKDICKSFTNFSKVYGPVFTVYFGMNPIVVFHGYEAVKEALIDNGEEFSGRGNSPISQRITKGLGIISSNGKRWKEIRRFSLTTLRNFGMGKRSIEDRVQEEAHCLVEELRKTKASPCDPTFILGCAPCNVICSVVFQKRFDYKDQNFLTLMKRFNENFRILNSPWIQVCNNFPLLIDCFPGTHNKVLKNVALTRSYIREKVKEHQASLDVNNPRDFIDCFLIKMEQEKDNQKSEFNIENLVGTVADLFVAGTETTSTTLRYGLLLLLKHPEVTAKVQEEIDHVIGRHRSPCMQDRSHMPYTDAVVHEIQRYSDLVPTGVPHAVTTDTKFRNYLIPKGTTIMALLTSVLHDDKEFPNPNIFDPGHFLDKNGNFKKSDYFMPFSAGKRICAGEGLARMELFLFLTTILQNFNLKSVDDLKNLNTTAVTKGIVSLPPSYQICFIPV

[16] = target: T3, Cytochrome P450 1A2 (Homo sapiens, UniProt P05177); test: Inhibition of human recombinant CYP1A2 after 20 to 50 mins by high-throughput fluorescence assay; type: ADME; settings: recombinant enzyme
T3 sequence (P05177 whole entry): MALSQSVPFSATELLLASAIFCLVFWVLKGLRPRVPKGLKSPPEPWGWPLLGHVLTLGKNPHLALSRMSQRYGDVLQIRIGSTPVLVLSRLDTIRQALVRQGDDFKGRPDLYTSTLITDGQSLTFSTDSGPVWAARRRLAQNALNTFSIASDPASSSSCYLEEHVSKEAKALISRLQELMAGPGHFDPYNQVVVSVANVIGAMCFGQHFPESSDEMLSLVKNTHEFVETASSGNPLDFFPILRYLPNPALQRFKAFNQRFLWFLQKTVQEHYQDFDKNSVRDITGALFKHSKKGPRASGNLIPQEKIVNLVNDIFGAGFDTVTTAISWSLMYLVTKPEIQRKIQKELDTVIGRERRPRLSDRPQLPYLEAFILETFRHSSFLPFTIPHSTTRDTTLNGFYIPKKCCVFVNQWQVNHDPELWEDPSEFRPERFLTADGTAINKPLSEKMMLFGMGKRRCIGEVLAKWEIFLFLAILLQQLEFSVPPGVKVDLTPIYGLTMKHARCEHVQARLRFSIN

[17] = target: Cytochrome P450 2C19 (Homo sapiens, UniProt P33261); test: Inhibition of human recombinant CYP2C19 after 20 to 50 mins by high-throughput fluorescence assay; type: ADME; settings: recombinant enzyme
Cytochrome P450 2C19, sequence (P33261 whole entry): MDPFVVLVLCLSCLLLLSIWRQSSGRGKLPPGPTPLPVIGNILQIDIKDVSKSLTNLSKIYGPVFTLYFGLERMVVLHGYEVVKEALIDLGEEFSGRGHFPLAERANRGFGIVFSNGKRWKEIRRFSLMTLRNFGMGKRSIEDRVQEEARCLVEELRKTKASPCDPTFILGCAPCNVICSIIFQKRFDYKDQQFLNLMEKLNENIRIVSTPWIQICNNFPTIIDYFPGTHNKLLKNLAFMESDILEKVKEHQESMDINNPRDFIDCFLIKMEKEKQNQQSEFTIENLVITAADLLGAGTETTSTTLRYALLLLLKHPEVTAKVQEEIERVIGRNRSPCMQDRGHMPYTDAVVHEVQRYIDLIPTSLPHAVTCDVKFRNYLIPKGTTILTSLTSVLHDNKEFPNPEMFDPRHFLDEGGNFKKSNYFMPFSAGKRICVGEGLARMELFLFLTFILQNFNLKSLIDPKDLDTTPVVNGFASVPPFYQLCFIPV

[18] = target: Cytochrome P450 2C9 (Homo sapiens, UniProt P11712); test: Inhibition of human recombinant CYP2C9 after 20 to 50 mins by high-throughput fluorescence assay; type: ADME; settings: recombinant enzyme
Cytochrome P450 2C9, sequence (P11712 whole entry): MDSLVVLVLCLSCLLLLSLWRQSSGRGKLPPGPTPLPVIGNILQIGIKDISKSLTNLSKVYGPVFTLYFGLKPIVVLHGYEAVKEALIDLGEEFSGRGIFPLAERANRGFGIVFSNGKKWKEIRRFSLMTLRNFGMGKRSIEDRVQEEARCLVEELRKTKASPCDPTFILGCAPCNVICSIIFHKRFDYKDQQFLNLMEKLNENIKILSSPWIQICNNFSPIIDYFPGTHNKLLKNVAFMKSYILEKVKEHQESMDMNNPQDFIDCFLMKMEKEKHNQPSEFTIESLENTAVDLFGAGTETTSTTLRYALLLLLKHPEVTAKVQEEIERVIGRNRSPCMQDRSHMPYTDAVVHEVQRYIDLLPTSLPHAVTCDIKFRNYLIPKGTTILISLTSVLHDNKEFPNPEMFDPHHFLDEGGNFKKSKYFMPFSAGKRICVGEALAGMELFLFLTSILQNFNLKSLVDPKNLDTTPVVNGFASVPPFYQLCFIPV

Compound: C#Cc1cc2cc(C(=O)N3CCc4cc(CN(C)C)ccc4C3)n(C)c2cn1
logD [1]: 1.2
IC50 [2]: 6000 nM

Compound: CC1CN(C(=O)c2cc3cc(Br)ncc3n2C)Cc2ccc(CN(C)C)cc21 (racemic)
logD [1]: 2.1
IC50 [2]: 110 nM

Compound: CN(C)Cc1ccc2c(c1)CCN(C(=O)c1cc3cc(I)ncc3n1C)C2
logD [1]: 2
IC50 [2]: 130 nM

Compound: CC1Cc2cc(CN(C)C)ccc2CN1C(=O)c1cc2cc(Br)ncc2n1C (racemic)
logD [1]: 2.1
IC50 [2]: 710 nM

Compound: CN(C)Cc1ccc2c(c1)CCN(C(=O)c1cc3ccncc3n1C)C2
logD [1]: 0.9
IC50 [2]: 2900 nM

Compound: Cc1cc2cc(C(=O)N3CCc4cc(CN(C)C)ccc4C3)n(C)c2cn1
logD [1]: 1.3
IC50 [2]: 18900 nM

Compound: CN(C)Cc1ccc2c(c1)CCN(C(=O)c1cc3cc(Cl)ccc3n1C)C2
microsomal CLint [3]: 156 µL/min/mg
solubility at 18 h [4]: 62 µM (≈ 23.7 µg/mL)
IC50 [5]: 70 nM
logD [1]: 3
IC50 [6]: 10300 nM
Papp A→B [7]: 7.8 ×10⁻⁶ cm/s
IC50 [8]: 2900 nM
IC50 [9]: 10500 nM
IC50 [10]: 4900 nM
IC50 [11]: 80 nM
IC50 [2]: 70 nM
IC50 [12]: 90 nM
hepatocyte CLint [13]: 40 µL/min/1e6 cells

Compound: CN(C)Cc1ccc2c(c1)CCN(C(=O)c1cc3cc(Br)ncc3n1C)C2
microsomal CLint [3]: 16 µL/min/mg
solubility at 18 h [4]: > 1000 µM
IC50 [5]: 280 nM
logD [1]: 1.7
IC50 [6]: > 33000 nM
inhibition (INH) [14]: Not Active
Papp A→B [7]: 13.2 ×10⁻⁶ cm/s
IC50 [8]: > 20000 nM
IC50 [9]: > 33000 nM
inhibition (INH) [15]: Not Active
IC50 [11]: 100 nM
inhibition (INH) [16]: Not Active
inhibition (INH) [17]: Not Active
IC50 [2]: 240 nM
inhibition (INH) [18]: Not Active
IC50 [12]: 330 nM
hepatocyte CLint [13]: 5.3 µL/min/1e6 cells

The remaining lines, values ahead:

logD [1]: 2.2
IC50 [2]: 500 nM
Compound: CC1c2ccc(CN(C)C)cc2CCN1C(=O)c1cc2cc(Br)ncc2n1C (racemic)

logD [1]: 1.8
IC50 [2]: 3300 nM
Compound: CN(C)Cc1ccc2c(c1)CCN(C(=O)c1cc3cc(C(F)(F)F)ncc3n1C)C2

logD [1]: 3
IC50 [2]: > 41000 nM
Compound: CN(C)Cc1ccc2c(c1)CCN(C(=O)c1cc3cc(-c4ccccc4)ncc3n1C)C2

logD [1]: 1.5
IC50 [2]: 570 nM
Compound: CN(C)Cc1ccc2c(c1)CCN(C(=O)c1cc3cc(Cl)ncc3n1C)C2
